# Reference: ChEMBL document CHEMBL5058577, “EUbOPEN Chemogenomics Library 2 (Multiplex)” (2022)
# Tested on: Fibroblast
# Experiment: Multiplex assay against human fibroblast
# Format: toxicity, cell-based
# Outline: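 Phenotypes for tubulin, mitochondrial mass and membrane permeability are expressed as per cents of healthy-nucleus cells. Cells were stained live at seeding with Hoechst33342, BioTracker Green Microtubule Cytoskeleton Dye, MitoTracker Red and Annexin V Alexa Fluor 680, then imaged after compound addition on a CQ1 microscope at 37°C and 5% CO2. Machine-learning gating in CellPathfinder separated Hoechst high-intensity objects from normal cells, divided normal cells by nuclear state (healthy, pyknosed, fragmented) and divided pyknosed cells into mitotic or apoptotic.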
# [1] = 12 h, 1 µM, compound concentration 1 uM, replicate 1
# [2] = 12 h, 1 µM, compound concentration 1 uM, replicate 2
# [3] = 12 h, 10 µM, compound concentration 10 uM, replicate 1
# [4] = 12 h, 10 µM, compound concentration 10 uM, replicate 2
# [5] = 24 h, 1 µM, compound concentration 1 uM, replicate 1
# [6] = 24 h, 1 µM, compound concentration 1 uM, replicate 2
# [7] = 24 h, 10 µM, compound concentration 10 uM, replicate 1
# [8] = 24 h, 10 µM, compound concentration 10 uM, replicate 2
# [9] = 48 h, 1 µM, compound concentration 1 uM, replicate 1
# [10] = 48 h, 1 µM, compound concentration 1 uM, replicate 2
# [11] = 48 h, 10 µM, compound concentration 10 uM, replicate 1
# [12] = 48 h, 10 µM, compound concentration 10 uM, replicate 2
smiles,measurement,setting,value
CCCCC1=NC2(CCCC2)C(=O)N1Cc1ccc(-c2ccccc2-c2nnn[nH]2)cc1 [IRBESARTAN],Population Apoptotic (%),[1],40%
same,Population Fragmented Nuclei (%),[1],14%
same,Population Healthy Nuclei (%),[1],67%
same,Population Hoechst High Intensity Objects (%),[1],1%
same,Population Membrane Permeable-Phenotype (%),[1],0%
same,Population Mitochondria Different-Phenotype (%),[1],5%
same,Population Mitotic Cells (%),[1],59%
same,Population Normal (%),[1],98%
same,Population Pyknosed Nuclei (%),[1],17%
same,Population Tubulin-Different-Phenotype (%),[1],28%
same,Total Cell Count,[1],159
same,Population Apoptotic (%),[2],38%
same,Population Fragmented Nuclei (%),[2],24%
same,Population Healthy Nuclei (%),[2],55%
same,Population Hoechst High Intensity Objects (%),[2],3%
same,Population Membrane Permeable-Phenotype (%),[2],7%
same,Population Mitochondria Different-Phenotype (%),[2],2%
same,Population Mitotic Cells (%),[2],61%
same,Population Normal (%),[2],96%
same,Population Pyknosed Nuclei (%),[2],20%
same,Population Tubulin-Different-Phenotype (%),[2],43%
same,Total Cell Count,[2],187
same,Population Apoptotic (%),[3],60%
same,Population Fragmented Nuclei (%),[3],11%
same,Population Healthy Nuclei (%),[3],74%
same,Population Hoechst High Intensity Objects (%),[3],3%
same,Population Membrane Permeable-Phenotype (%),[3],3%
same,Population Mitochondria Different-Phenotype (%),[3],4%
same,Population Mitotic Cells (%),[3],40%
same,Population Normal (%),[3],96%
same,Population Pyknosed Nuclei (%),[3],13%
same,Population Tubulin-Different-Phenotype (%),[3],37%
same,Total Cell Count,[3],151
same,Population Apoptotic (%),[4],45%
same,Population Fragmented Nuclei (%),[4],32%
same,Population Healthy Nuclei (%),[4],48%
same,Population Hoechst High Intensity Objects (%),[4],7%
same,Population Membrane Permeable-Phenotype (%),[4],12%
same,Population Mitochondria Different-Phenotype (%),[4],3%
same,Population Mitotic Cells (%),[4],54%
same,Population Normal (%),[4],92%
same,Population Pyknosed Nuclei (%),[4],18%
same,Population Tubulin-Different-Phenotype (%),[4],53%
same,Total Cell Count,[4],129
same,Population Apoptotic (%),[5],47%
same,Population Fragmented Nuclei (%),[5],19%
same,Population Healthy Nuclei (%),[5],69%
same,Population Hoechst High Intensity Objects (%),[5],2%
same,Population Membrane Permeable-Phenotype (%),[5],1%
same,Population Mitochondria Different-Phenotype (%),[5],3%
same,Population Mitotic Cells (%),[5],52%
same,Population Normal (%),[5],97%
same,Population Pyknosed Nuclei (%),[5],10%
same,Population Tubulin-Different-Phenotype (%),[5],22%
same,Total Cell Count,[5],170
same,Population Apoptotic (%),[6],31%
same,Population Fragmented Nuclei (%),[6],25%
same,Population Healthy Nuclei (%),[6],57%
same,Population Hoechst High Intensity Objects (%),[6],3%
same,Population Mitochondria Different-Phenotype (%),[6],0%
same,Population Mitotic Cells (%),[6],68%
same,Population Normal (%),[6],96%
same,Population Pyknosed Nuclei (%),[6],16%
same,Population Tubulin-Different-Phenotype (%),[6],40%
same,Total Cell Count,[6],183
same,Population Apoptotic (%),[7],56%
same,Population Fragmented Nuclei (%),[7],9%
same,Population Healthy Nuclei (%),[7],74%
same,Population Hoechst High Intensity Objects (%),[7],1%
same,Population Membrane Permeable-Phenotype (%),[7],3%
same,Population Mitochondria Different-Phenotype (%),[7],7%
same,Population Mitotic Cells (%),[7],44%
same,Population Normal (%),[7],98%
same,Population Pyknosed Nuclei (%),[7],16%
same,Population Tubulin-Different-Phenotype (%),[7],37%
same,Total Cell Count,[7],155
same,Population Apoptotic (%),[8],45%
same,Population Fragmented Nuclei (%),[8],36%
same,Population Healthy Nuclei (%),[8],47%
same,Population Hoechst High Intensity Objects (%),[8],2%
same,Population Membrane Permeable-Phenotype (%),[8],8%
same,Population Mitochondria Different-Phenotype (%),[8],5%
same,Population Mitotic Cells (%),[8],55%
same,Population Normal (%),[8],97%
same,Population Tubulin-Different-Phenotype (%),[8],60%
same,Total Cell Count,[8],125
same,Population Apoptotic (%),[9],60%
same,Population Fragmented Nuclei (%),[9],21%
same,Population Healthy Nuclei (%),[9],69%
same,Population Hoechst High Intensity Objects (%),[9],3%
same,Population Membrane Permeable-Phenotype (%),[9],0%
same,Population Mitochondria Different-Phenotype (%),[9],4%
same,Population Mitotic Cells (%),[9],40%
same,Population Normal (%),[9],96%
same,Population Pyknosed Nuclei (%),[9],8%
same,Population Tubulin-Different-Phenotype (%),[9],31%
same,Total Cell Count,[9],173
same,Population Apoptotic (%),[10],55%
same,Population Fragmented Nuclei (%),[10],31%
same,Population Healthy Nuclei (%),[10],58%
same,Population Hoechst High Intensity Objects (%),[10],2%
same,Population Membrane Permeable-Phenotype (%),[10],2%
same,Population Mitochondria Different-Phenotype (%),[10],1%
same,Population Mitotic Cells (%),[10],44%
same,Population Normal (%),[10],97%
same,Population Pyknosed Nuclei (%),[10],10%
same,Population Tubulin-Different-Phenotype (%),[10],39%
same,Total Cell Count,[10],178
same,Population Apoptotic (%),[11],61%
same,Population Fragmented Nuclei (%),[11],14%
same,Population Healthy Nuclei (%),[11],66%
same,Population Hoechst High Intensity Objects (%),[11],2%
same,Population Membrane Permeable-Phenotype (%),[11],1%
same,Population Mitochondria Different-Phenotype (%),[11],5%
same,Population Mitotic Cells (%),[11],38%
same,Population Normal (%),[11],97%
same,Population Pyknosed Nuclei (%),[11],18%
same,Population Tubulin-Different-Phenotype (%),[11],38%
same,Total Cell Count,[11],141
same,Population Apoptotic (%),[12],37%
same,Population Fragmented Nuclei (%),[12],37%
same,Population Healthy Nuclei (%),[12],48%
same,Population Hoechst High Intensity Objects (%),[12],0%
same,Population Membrane Permeable-Phenotype (%),[12],3%
same,Population Mitochondria Different-Phenotype (%),[12],1%
same,Population Mitotic Cells (%),[12],62%
same,Population Normal (%),[12],99%
same,Population Pyknosed Nuclei (%),[12],13%
same,Population Tubulin-Different-Phenotype (%),[12],58%
same,Total Cell Count,[12],117
